The nature of this data set: Toxicity liver stage against HepG2, at 10uM. It counts as cell-based. Details: test concentration 10 uM, cell line HepG2-A16-CD81EGFP. Particulars: human, HepG2-A16-CD81EGFP cells; read-out: INHIBITION
Summed up: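 Uninfected HepG2-A16-CD81EGFP cells, 3 × 10^3 per well, 1536-well, plated on prespotted compound at 10 μM final, parasite-free screening media added to match infected plates; puromycin 10 μM positive, DMSO 0.5% negative; run in parallel with 48 h PbLuc assay at 37 °C, 5% CO2; viability by CellTiter-Glo luminescence, normalized to controls.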

Structures are written as SMILES.

Consider `COCC(=O)N1CCOCC2(CCN(Cc3cccs3)C2)C1` (stereo not drawn), for which the cytotoxicity at 10 µM is -6.16%. Under `Cc1ccoc1C(=O)N1CC[C@H]2[C@H](C[C@@H](CN3CCCC3)N2C)C1` stands 4.42%; under `CC(C)CC(CC(C)C)NC(=O)c1ccn(C)c(=O)c1`, -0.717%. Turning to `CN(C(=O)C1CSCN1S(=O)(=O)c1ccc(F)cc1)C1CC1` (stereo not drawn), the cytotoxicity at 10 µM was 1.18%. Next, `CN1CCN(C(=O)[C@H]2CC[C@@H]3[C@@H](CCN3Cc3ccsc3)O2)CC1`: 1.07%; `Cc1cnn(CC2CN(CC(=O)N(C)c3nccs3)CCO2)c1` (stereo not drawn): 0.385%; `CN1CCC(N2CC[C@@H]3[C@@H](CCC(=O)N3CCC3=CCCCC3)C2)CC1`: -6.53%. Next, `Cc1cc(N2CCC(N(C)C(=O)c3ccccc3F)CC2)nc(C)n1`: 25.5%; `CC(Cn1cccn1)C(=O)N1CCC(NS(C)(=O)=O)CC1` (stereo not drawn): -8.34%; `O=C(Nc1ccccc1OC1CCOC1)c1[nH]nc2c1CCCC2` (stereo not drawn): 0.271%.

Consider `COc1ccccc1OCC(=O)NCc1ncc(C)c(OC)c1C`, for which the cytotoxicity at 10 µM was -6.63%.

As to `COCCn1ccc(=O)c(OCC(=O)Nc2ccc(OC)cc2)c1C`, the cytotoxicity at 10 µM is 0.955%. As to `CNS(=O)(=O)c1ccc(C(=O)N2CCCC(n3cccn3)C2)cc1` (stereo not drawn), the cytotoxicity at 10 µM was -7.95%. For `CCOc1ccc(S(=O)(=O)NCCc2ccc(N(C)C)cc2)cc1F`, the cytotoxicity at 10 µM is -3.56%. Next, `CCNc1ncc(C(=O)NCC2OCCc3ccccc32)cn1` (stereo not drawn): -53.1%; `Cn1cc(C(=O)N2CCCC(Cc3cccc4ncccc34)C2)cn1` (stereo not drawn): 4.88%; `CCN(CC1CCOC1)C(=O)Nc1ccc(N2CCCCC2)nc1` (stereo not drawn): -6.45%.

Turning to `COc1cc(OC)c(C2Nc3cc(Cl)ccc3C3=NCCN32)cc1OC` (stereo not drawn), the cytotoxicity at 10 µM was -3.14%. Next, `Cc1nn(C)c(C)c1C1CCCN1CC(=O)NCc1ccco1` (stereo not drawn): -12.4%; `CN(C)C(=O)N1Cc2ccccc2C2(CCNCC2)C1`: 1.26%; `CC(C)(O)CN1CCN(C(=O)c2cccc(CC#N)c2)CC1`: -13.4%. Next, `CC(=O)Nc1nc(C(=O)NCc2ccc(N3CCCCCC3)nc2)cs1`: 4.74%; `O=C(NCC(O)c1cccc(F)c1)c1cccnc1O` (stereo not drawn): -1.68%. Turning to `CC(C)CN1CCc2[nH]cnc2C12CCN(C(=O)c1ccnn1C)CC2`, the cytotoxicity at 10 µM is -4.77%. Next, `C[C@@H]1CN(C(=O)Cc2ccsc2)C[C@]12CCN(CCN(C)C)C2=O`: -1.1%. Consider `CC(C)c1nn(C)c(Cl)c1CNCC(O)c1cccc(F)c1` (stereo not drawn), for which the cytotoxicity at 10 µM is -1.83%. Consider `COc1cccc(NC(=O)C(C)Cn2cc(Cl)cn2)c1` (stereo not drawn), for which the cytotoxicity at 10 µM was -1.47%. Under `CCNC(=O)[C@@H]1C[C@@H](NC(=O)Cc2ccncc2)CN1Cc1ccsc1` stands -0.368%. Next, `Cc1ccc2[nH]c(CO[C@H]3CN(C(=O)C4CC4)C[C@H]3F)nc2c1`: -11.6%.

As to `CCC[C@H]1CN(S(=O)(=O)c2ccc(Cl)cc2)C[C@@H]1NC(C)=O`, the cytotoxicity at 10 µM is -12.4%. Next, `CCc1cc(CN(C)Cc2nc(-c3sccc3C)oc2C)on1`: -3.81%; `CCN(CC)CCNCc1cc(O)c2cc(C)ccc2n1`: 0.749%; `CN(C)c1nc2sc(C(=O)N3CCNC(=O)CC3)cc2s1`: -10.1%. Next, `Cc1ccc(C(=O)N(C)CC(=O)N2CCCC2)c(C)c1`: -0.705%. Under `Cc1cccc(N2CCCC3(C2)CN(S(C)(=O)=O)CCO3)c1` (stereo not drawn) stands 10.2%; under `CNc1ncc(CN(C)C(=O)c2c[nH]nc2-c2cccc(F)c2)cn1`, -4.69%. Turning to `COC(=O)CCNC(=O)c1cccc(C(=O)N(C)c2ccccc2)c1`, the cytotoxicity at 10 µM is -2.69%.

Consider `CNC(=O)Cc1ccc(NC(=O)NC(C)C(C)C)cc1` (stereo not drawn), for which the cytotoxicity at 10 µM is -4.69%.
